Screens: PubChem BioAssay, several laboratories
Shown are actives, neighbours in structure and some others; about 2.9% of the full set was active somewhere.
VIM-2 inh – VIM-2 metallo-beta-lactamase inhibitors, primary screen, biochemical, epi-absorbance readout, Pseudomonas aeruginosa enzyme; purified VIM-2, nitrocefin hydrolysis, epi-absorbance fluorescence; inhibition, % at 5.6 µM; 0.89% of 290,000 active; AID 1527, 2009;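 active means inhibition above the mean of all tested compounds plus 3 SD, cutoff set per screening run, cut at about 7.5% in these data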;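 further: red hydrolysis product quenches plate fluorescence so inhibitors raise well fluorescence; 0% = enzyme with DMSO and 100% = DMSO without enzyme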
SUMO HTRF inh – inhibitors of in vitro SUMOylation cascade, primary screen, biochemical, HTRF, uHTS. AID 2006, 2009. HTRF SUMOylation assay, SAE1/SAE2 + UBC9. 0.36% of 290,000 active. inhibition, % at 35 µM; in the data active means inhibition above about 50%, passing the limit was not always enough
Target sequence (P63279 whole entry, looked up): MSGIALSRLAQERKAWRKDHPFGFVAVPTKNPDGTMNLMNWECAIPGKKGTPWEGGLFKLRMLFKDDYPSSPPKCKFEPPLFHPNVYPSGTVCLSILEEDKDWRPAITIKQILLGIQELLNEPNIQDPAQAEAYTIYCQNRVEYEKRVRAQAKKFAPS
SUMO Mot1 rescue – yeast Mot1-301 growth rescue at high temperature, primary screen, SUMOylation pathway inhibitor project, S. cerevisiae, ATP luminescence, 38.5C | AID 2716, 2010 | 1% of 320,000 active | growth rescue, % at 18.8 µM | S. cerevisiae Mot1-301 growth rescue; percent above DMSO median, 100 means doubled;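 active means every valid replicate shows activation above 250% relative to neutral control wells; inactive means the rest, any valid replicate at or below 250%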;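 further: OY570 slx delta 5 strain wells were the positive control but not used for scaling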
DNA FID counter – compounds displacing fluorescent DNA intercalator, primary screen, artefact control for HCV NS3 helicase inhibitor project, biochemical, FID fluorescence; 0.17% of 290,000 active; inhibition, % at 7.9 µM; DNA fluorescent intercalator displacement; AID 1845, 2009; in the data active means inhibition above about 37%;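 further: 0% = vehicle and 100% = reference compound; higher means more ethidium bromide displaced from hairpin DNA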
NALP1 inh – NALP1 inflammasome inhibitors in reconstituted yeast, colorimetric, S. cerevisiae, triplicate retest; 0.61% of 280,000 active; inhibition, % at 10 µM; AID 2071, 2009; S. cerevisiae NALP1/ASC/caspase-1 growth, X-gal OD620, 72 h; in the data active means inhibition mostly above about 24%, no sharp cut-off; inactive means mostly below about 32%
IMP-1 inhibitor – IMP-1 metallo-beta-lactamase inhibitors, primary screen, biochemical, epi-absorbance readout, Pseudomonas aeruginosa enzyme; metallo-beta-lactamase IMP-1 (Pseudomonas aeruginosa); purified IMP-1, nitrocefin hydrolysis, epi-absorbance fluorescence; inhibition, % at 5.6 µM; 0.45% of 290,000 active;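 active means inhibition above the mean plus 3 SD of all compounds in the same screening run, cut at about 4.5% in these data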;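 further: 0% = IMP-1 with DMSO and 100% = DMSO wells lacking enzyme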
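System: Purified IMP-1 | Read-out basis: Percent enzyme inhibition | Controls: IMP-1 with DMSO as 0%, enzyme-free DMSO as 100% | Replicates: One well per compound | Doses: 5.6 µM nominal single concentration | Detection: Epi-absorbance fluorescence, 480 nm excitation, 530 nm emission | Incubation: 25 °C, 15 min preincubation, 25 min reaction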
Starred values were filed as active, the others as inactive.

For CCn1cc(C(=O)OCC(=O)Nc2ccc(C(C)C)cc2)c(=O)c2ccc(C)nc21 the results were VIM-2 inh -3, SUMO HTRF inh -1, DNA FID counter 3, NALP1 inh 25* and IMP-1 inhibitor -3.
For Cc1cc(=O)oc2cc(OCC(=O)NCc3ccncc3)ccc12 the results were VIM-2 inh 2, SUMO HTRF inh 10, SUMO Mot1 rescue -5, DNA FID counter 1, NALP1 inh -1 and IMP-1 inhibitor -3.
Oc1ccc(-c2ccccc2)cc1CN1CCCCCC1 was read as VIM-2 inh -3, SUMO HTRF inh -1, SUMO Mot1 rescue 341*, DNA FID counter 9, NALP1 inh 14 and IMP-1 inhibitor 0.
Screening Brc1ccc2[nH]c3c(N4CCc5ccccc5C4)ncnc3c2c1 returned VIM-2 inh -1, SUMO HTRF inh -57, SUMO Mot1 rescue 344*, DNA FID counter 2, NALP1 inh -10 and IMP-1 inhibitor -2.
`Cc1c(CCC(=O)O)c(=O)oc2c(C)c3occ(-c4ccc(Br)cc4)c3cc12` gave VIM-2 inh 4, SUMO HTRF inh 13, SUMO Mot1 rescue 8, DNA FID counter -26, NALP1 inh 3 and IMP-1 inhibitor 24*.
COc1ccccc1C(=O)Nc1ccnn1C1CCN(Cc2ncc[nH]2)CC1 was read as VIM-2 inh -2, SUMO HTRF inh 17, SUMO Mot1 rescue 13, DNA FID counter -5, NALP1 inh 10 and IMP-1 inhibitor -1.
Screening COc1ccc(N2CCN(C(CNC(=O)C(=O)NCCCn3ccnc3)c3cccnc3)CC2)cc1 (stereo not drawn) returned VIM-2 inh -4, SUMO HTRF inh 3, SUMO Mot1 rescue -7, DNA FID counter -6, NALP1 inh 16 and IMP-1 inhibitor 5.6*.
`O=C1/C(=C/c2ccccc2)CCCc2ccccc21` gave VIM-2 inh -1, SUMO HTRF inh -2, SUMO Mot1 rescue -10, DNA FID counter 1, NALP1 inh 57* and IMP-1 inhibitor -1.
For O=C(Nc1cccc(O)c1)c1ccc(NC(=O)c2cccs2)cc1 the results were VIM-2 inh -3, SUMO HTRF inh 19, SUMO Mot1 rescue 318, DNA FID counter -9, NALP1 inh 10 and IMP-1 inhibitor -2.
`COc1ccccc1C(=O)NC1CC(C)(C)NC(C)(C)C1` gave VIM-2 inh -1, SUMO HTRF inh 4, SUMO Mot1 rescue -21, DNA FID counter 3, NALP1 inh 12 and IMP-1 inhibitor -1.
O=C1OCC(c2ccccc2)=C1c1ccc(S(=O)(=O)N2CCOCC2)s1 was read as VIM-2 inh 0, SUMO HTRF inh 30, SUMO Mot1 rescue 93, DNA FID counter -6, NALP1 inh 14 and IMP-1 inhibitor 44*.
`Cc1ccccc1C(=O)N1CCN(C(c2ccccc2)c2ccccc2)CC1` gave VIM-2 inh -2, SUMO HTRF inh 6, SUMO Mot1 rescue 8, DNA FID counter -37, NALP1 inh 19 and IMP-1 inhibitor 33*.
OC(CNCC1CCCO1)Cn1c2ccc(Cl)cc2c2cc(Cl)ccc21 (stereo not drawn) was read as VIM-2 inh -1, SUMO HTRF inh -8, SUMO Mot1 rescue -21, DNA FID counter 25, NALP1 inh 28* and IMP-1 inhibitor -2.
Screening O=S1c2ccccc2Nc2ccccc21 returned SUMO Mot1 rescue -7.
`CCCCC(=O)NC(c1ccc(C(C)C)cc1)c1ccc2cccnc2c1O` (stereo not drawn) gave VIM-2 inh -2, SUMO HTRF inh -49, SUMO Mot1 rescue -9, DNA FID counter -32, NALP1 inh 24 and IMP-1 inhibitor -4.
`COCCn1c(SCC(=O)NNC(=O)c2ccccc2)nc2ccccc2c1=O` gave VIM-2 inh -3, SUMO HTRF inh -13, SUMO Mot1 rescue -16, DNA FID counter -7, NALP1 inh 21 and IMP-1 inhibitor -4.
For C1CCC(OCCN2CCN(CCOC3CCCCC3)CC2)CC1 the results were VIM-2 inh 0, SUMO HTRF inh 6, SUMO Mot1 rescue 87, DNA FID counter 11, NALP1 inh 39* and IMP-1 inhibitor 1.
Screening O=C(Nc1ccc(N2CCCCCC2)cc1)c1ccccc1Cl returned VIM-2 inh -3, SUMO HTRF inh -10, SUMO Mot1 rescue 0, DNA FID counter -9, NALP1 inh 11 and IMP-1 inhibitor -3.
For O=C(C[C@H]1C/C=C\CC[C@H](Cc2ccc(F)cc2)C(=O)OC[C@@H](Cc2c[nH]c3ccccc23)NC1=O)NCCO the results were SUMO Mot1 rescue -3.
Screening COc1cc2c(cc1OC)C(C)=NC1(CCCCC1)C2 returned VIM-2 inh -3, SUMO HTRF inh 59*, SUMO Mot1 rescue -6, DNA FID counter 0 and IMP-1 inhibitor -1.
Screening COc1ccc(C2=C(C)C(N3CCN(C(=O)c4ccco4)CC3)=NS2(=O)=O)cc1 returned VIM-2 inh 1, SUMO HTRF inh 22, SUMO Mot1 rescue -1, DNA FID counter -22, NALP1 inh 13 and IMP-1 inhibitor -2.
For Cc1ccccc1OC(C)C(=O)N1CCN(c2ccccn2)CC1 (stereo not drawn) the results were VIM-2 inh -2, SUMO HTRF inh 8, SUMO Mot1 rescue -24, DNA FID counter -29, NALP1 inh 32* and IMP-1 inhibitor -4.
Screening COc1ccc(-n2nc([N+](=O)[O-])c(=NCCC3=CCCCC3)n2O)cc1 returned VIM-2 inh -2, SUMO HTRF inh 1, DNA FID counter -10, NALP1 inh 8 and IMP-1 inhibitor 0.
CC(C)CCNC(=O)C(c1ccco1)N(Cc1ccc(F)cc1)C(=O)c1snc(C(N)=O)c1N (stereo not drawn) was read as VIM-2 inh -3, SUMO HTRF inh 9, SUMO Mot1 rescue 3, DNA FID counter -21, NALP1 inh 23 and IMP-1 inhibitor -2.
Screening O=C(O)c1ccc(S(=O)(=O)N2CCc3ccccc3C2)cc1 returned VIM-2 inh -1, SUMO HTRF inh 6, SUMO Mot1 rescue 19, DNA FID counter -13, NALP1 inh 15 and IMP-1 inhibitor 1.
`CN1C(C(=O)NCc2ccccc2)CC2Cn3c(nc4cc5ccccc5cc43)C21` (stereo not drawn) gave SUMO HTRF inh 12 and SUMO Mot1 rescue -10.
COc1ccc(NC(=O)COC(=O)CCNS(=O)(=O)c2ccc(Cl)cc2)cc1 was read as VIM-2 inh 0, SUMO HTRF inh -14, SUMO Mot1 rescue 5, DNA FID counter -16 and IMP-1 inhibitor -2.
